In publication PMC3514014 (Molecular and biochemical parasitology, 2010):
Where a SMILES comes first, the peptide text is derived from it. Where no end group is shown, it is not given here. The star is where a group is joined. ACC = NC(=O)Cc1cc(=O)oc2cc(N*)ccc12; AMC = Cc1cc(=O)oc2cc(N*)ccc12

Tests used:
[1] = system: cathepsin C; conditions: cited from earlier work
[2] = system: recombinant human cathepsin C; type: biochemical; conditions: for Km / kcat: 25 °C, pH 6.0, 30 mM chloride, mean ± SD, triplicate
[3] = target: T1, recombinant DPAP1 (rDPAP1) (Plasmodium falciparum, UniProt Q8IIJ9); type: biochemical; conditions: for Km / kcat: rDPAP1, 25 °C, pH 6.0, 30 mM chloride, mean ± SD, triplicate, NH = no hydrolysis; for hydrolysis of the substrate: recombinant DPAP1, concentrations up to 500 μM
T1 sequence (Q8IIJ9 28-209 limits assumed): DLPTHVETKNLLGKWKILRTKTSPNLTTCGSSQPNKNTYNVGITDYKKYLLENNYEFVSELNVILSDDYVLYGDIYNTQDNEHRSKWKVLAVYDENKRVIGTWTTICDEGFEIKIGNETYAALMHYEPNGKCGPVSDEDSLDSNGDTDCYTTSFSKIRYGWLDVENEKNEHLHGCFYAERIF
T1 sequence (Q8IIJ9 370-599 limits assumed): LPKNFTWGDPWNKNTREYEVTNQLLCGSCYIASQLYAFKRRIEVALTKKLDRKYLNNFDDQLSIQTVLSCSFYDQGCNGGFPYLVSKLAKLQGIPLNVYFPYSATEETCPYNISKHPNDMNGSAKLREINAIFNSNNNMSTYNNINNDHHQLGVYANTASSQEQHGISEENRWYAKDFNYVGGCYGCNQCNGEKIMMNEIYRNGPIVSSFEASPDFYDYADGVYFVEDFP
T1 sequence (Q8IIJ9 600-700 limits assumed): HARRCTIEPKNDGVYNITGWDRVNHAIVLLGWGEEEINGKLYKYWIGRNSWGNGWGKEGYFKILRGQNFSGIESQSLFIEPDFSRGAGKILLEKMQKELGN

[4] = target: T1, recombinant DPAP1 (rDPAP1); assay: Inhibition of recombinant DPAP1; type: biochemical
Outline: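 Recombinant E. coli-expressed DPAP1-His6, activated by TEV cleavage, at 0.8 nM. Run at 25 °C in 50 mM sodium MES pH 6.0 with 2 mM dithiothreitol and 1 mM EDTA, total chloride held at 30 mM with NaCl. Fluorogenic release read against an AMC standard, in triplicate. Rates taken from linear progress-curve segments after ~15 min lag; Ki by Dixon method.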

[5] = target: T2, native DPAP1 (nDPAP1) (Plasmodium falciparum, UniProt Q8IIJ9); type: biochemical; conditions: for hydrolysis of the substrate: native DPAP1, concentrations up to 500 μM; for kcat: nDPAP1, 25 °C, pH 6.0, 30 mM chloride, mean ± SD, triplicate, NH = no hydrolysis
T2 sequence (Q8IIJ9 28-209 limits assumed): T1 sequence (Q8IIJ9 28-209 limits assumed)
T2 sequence (Q8IIJ9 370-599 limits assumed): T1 sequence (Q8IIJ9 370-599 limits assumed)
T2 sequence (Q8IIJ9 600-700 limits assumed): T1 sequence (Q8IIJ9 600-700 limits assumed)

[6] = system: cathepsin C; conditions: cited from earlier work; remark: listed apart in the source
[7] = target: T2, native DPAP1 (nDPAP1); assay: Inhibition of native DPAP1; type: biochemical; conditions: Fig. 4 and Fig. S4, stated in words
[8] = system: cathepsin C; assay: Inhibition of cathepsin C under the DPAP1 assay conditions; type: biochemical, human; conditions: assay conditions used for DPAP1
[9] = recombinant DPAP1, Fig. 4 and Fig. S4, stated in words

NC(Cc1ccccc1)C(=O)NCC(=O)O (racemic) [DL-Phe-Gly]
inhibition of cathepsin C [1]: competitively inhibited

Cc1cc(=O)oc2cc(NC(=O)[C@H](CCCN=C(N)N)NC(=O)[C@@H](N)CCCN=C(N)N)ccc12 [Arg-Arg-AMC] (H-Arg-Arg-{AMC})
turnover of the substrate [2]: no turnover

CC[C@H](C)[C@H](N)C(=O)N[C@@H](CCCNC(=N)N)C(=O)Nc1ccc2c(CC(N)=O)cc(=O)oc2c1 [Ile-Arg-ACC]
Km [2]: 28 ± 2 µM | kcat [2]: 17 ± 1 s⁻¹ | Km [3]: 3.9 ± 0.2 µM | kcat [3]: 0.072 ± 0.003 s⁻¹

N[C@@H](Cc1ccccc1)C(=O)N[C@@H](Cc1ccccc1)C(=O)O [L-Phe-L-Phe] (H-Phe-Phe-OH)
inhibition of cathepsin C [1]: competitively inhibited

N=C(N)NCCC[C@H](NC(=O)[C@@H](N)Cc1ccccc1)C(=O)Nc1ccc2c(CC(N)=O)cc(=O)oc2c1 [Phe-Arg-ACC] (H-Phe-Arg-{ACC})
kinetic behaviour as substrate ([2]; Fig. S3): substrate inhibition was observed | hydrolysis of the substrate [3]: no hydrolysis was observed | mode of inhibition ([4]; rDPAP1, hydrolysis of Pro-Arg-AMC, Dixon analysis): purely competitive | Ki ([4]; rDPAP1, inhibition of hydrolysis of Pro-Arg-AMC, Dixon analysis): 2200 nM | hydrolysis of the substrate [5]: no hydrolysis was observed

Cc1cc(=O)oc2cc(NC(=O)[C@H](CCCN=C(N)N)NC(=O)[C@@H]3CCCN3)ccc12 [Pro-Arg-AMC] (H-Pro-Arg-{AMC})
Km [2]: 130 ± 10 µM | kcat [2]: 490 ± 10 s⁻¹ | Km [3]: 79 ± 2 µM | kcat [3]: 1.8 ± 0.1 s⁻¹ | kcat [5]: 6.2 ± 0.4 s⁻¹

CC(C)[C@H](N)C(=O)N[C@@H](CCCNC(=N)N)C(=O)Nc1ccc2c(CC(N)=O)cc(=O)oc2c1 [Val-Arg-ACC] (H-Val-Arg-{ACC})
Km [2]: 51 ± 8 µM | kcat [2]: 180 ± 10 s⁻¹ | Km [3]: 20 ± 1 µM | kcat [3]: 0.72 ± 0.02 s⁻¹ | kcat [5]: 3.5 ± 0.1 s⁻¹

Cc1cc(=O)oc2cc(NC(=O)C(Cc3ccccc3)NC(=O)C(N)C(C)C)ccc12 (stereo not drawn) [Val-Phe-AMC] (H-Val-Phe-{AMC}; configuration not given here)
increase in kcat/Km relative to Pro-Phe-AMC [6]: 10 fold

CC[C@H](N)C(=O)NNC(=O)N[C@@H](CCc1ccccc1)C(=O)N[C@@H](C)Cc1cccc(F)c1 [compound 1, 1-(2S-2-aminobutanoyl)-4-{2S-N-[2S-3-(m-fluorophenyl)propan-2-yl-amide]-4-phenylbutan-2-yl-amide}semicarbazide]
Ki [4, 9]: sub-nanomolar | Ki [7]: sub-nanomolar | type of inhibition [8]: slow, tight-binding inhibitor

CC[C@H](N)C(=O)NC(C#N)Cc1ccccc1 (stereo partly shown) [compound 2, S-2-aminobutyryl-phenylalanine-nitrile]
Ki [4, 9]: single-digit nanomolar | Ki [7]: single-digit nanomolar

NC(=O)[C@@H](N)Cc1ccccc1 [phenylalaninamide]
inhibition of cathepsin C [1]: competitively inhibited

Arg-Arg-{ACC}
hydrolysis of the substrate [3]: no hydrolysis was observed | hydrolysis of the substrate [5]: no hydrolysis was observed
